Measurements taken from ChEMBL document CHEMBL5331111, “Synthetic Biology Facilitates Semisynthetic Development of Type V Glycopeptide Antibiotics Targeting Vancomycin-Resistant Enterococcus” (J Med Chem, 2023).
≈ marks a conversion by molar mass, not a printed value.

Key:
Assay type in all cases: functional
Staphylococcus aureus = test: Antibacterial activity against Staphylococcus aureus ATCC 33591 assessed as reduction in bacterial growth by Mueller-Hinton broth based assay
How it was run: (§1)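 Broth MIC by standard procedure in Mueller-Hinton broth, for both B. subtilis 168 and S. aureus ATCC 33591.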

Enterococcus faecalis = test: Antibacterial activity against vancomycin-resistant Enterococcus faecalis ATCC 51299 assessed as inhibition of bacterial growth by Mueller-Hinton broth based assay
Enterococcus faecium = test: Antibacterial activity against vancomycin-resistant Enterococcus faecium ATCC 700221 assessed as inhibition of bacterial growth by Mueller-Hinton broth based assay
[1] = system: Mycolicibacterium smegmatis; test: Antimycobacterial activity against Mycobacterium smegmatis MC2 155 assessed as inhibition of bacterial growth measured after 2 days by resazurin dye based analysis; settings: MC2 155, 48 h, time 2 day
How it was run: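 Strains grown in 7H9 broth with 0.2% glycerol, 10% OADC and 0.05% Tween-80. Inoculum was about 5 × 10^5 CFU/mL, checked by plating on 7H10/OADC agar to be 3–8 × 10^5. Read at 2 days for M. smegmatis and 7 days for M. tuberculosis H37Ra, M. bovis and M. avium. Resazurin 30 μg/mL was then added for one further day. Values are averages of at least two experiments.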

Bacillus subtilis = test: Antibacterial activity against Bacillus subtilis 168 assessed as reduction in bacterial growth by Mueller-Hinton broth based assay; how it was run: as §1

| Compound | MIC (Staphylococcus aureus) [µg/mL] | MIC (Enterococcus faecalis) [µg/mL] | MIC (Enterococcus faecium) [µg/mL] | MIC [1] [µg/mL] | MIC (Bacillus subtilis) [µg/mL] |
| --- | --- | --- | --- | --- | --- |
| CCCCCCCCCCCNC(C(=O)N[C@@H]1Cc2c[nH]c3cc(ccc23)-c2cc3cc(c2O)Oc2ccc(cc2)C[C@H]2C(=O)N[C@@H](C(=O)O)c4ccc(O)c(c4)Oc4ccc(cc4)[C@@H](NC(=O)[C@@H]3NC(=O)[C@@H](c3ccc(O)cc3)NC1=O)C(=O)N2C)c1ccc(O)cc1 (stereo partly specified) | 16 (≈ 12.5 µM) | 4 (≈ 3.14 µM) | – | – | – |
| CN1C(=O)[C@@H]2NC(=O)[C@@H]3NC(=O)[C@@H](c4ccc(O)cc4)NC(=O)[C@H](NC(=O)C(NCCCCCCB(O)O)c4ccc(O)cc4)Cc4c[nH]c5cc(ccc45)-c4cc3cc(c4O)Oc3ccc(cc3)C[C@H]1C(=O)N[C@@H](C(=O)OCCCCCCB(O)O)c1ccc(O)c(c1)Oc1ccc2cc1 (stereo partly specified) | – | 64 (≈ 46.5 µM) | – | – | – |
| CCCCNC(C(=O)N[C@@H]1Cc2c[nH]c3cc(ccc23)-c2cc3cc(c2O)Oc2ccc(cc2)C[C@H]2C(=O)N[C@@H](C(=O)O)c4ccc(O)c(c4)Oc4ccc(cc4)[C@@H](NC(=O)[C@@H]3NC(=O)[C@@H](c3ccc(O)cc3)NC1=O)C(=O)N2C)c1ccc(O)cc1 (stereo partly specified) | 16 (≈ 13.6 µM) | – | – | – | – |
| CN1C(=O)[C@@H]2NC(=O)[C@@H]3NC(=O)[C@@H](c4ccc(O)cc4)NC(=O)[C@H](NC(=O)C(NCCS(=O)(=O)O)c4ccc(O)cc4)Cc4c[nH]c5cc(ccc45)-c4cc3cc(c4O)Oc3ccc(cc3)C[C@H]1C(=O)N[C@@H](C(=O)OCCS(=O)(=O)O)c1ccc(O)c(c1)Oc1ccc2cc1 (stereo partly specified) | > 128 | > 128 | > 128 | – | – |
| CN1C(=O)[C@@H]2NC(=O)[C@@H]3NC(=O)[C@@H](c4ccc(O)cc4)NC(=O)[C@H](NC(=O)C(NC(=O)OC(C)(C)C)c4ccc(O)cc4)Cc4c[nH]c5cc(ccc45)-c4cc3cc(c4O)Oc3ccc(cc3)C[C@H]1C(=O)N[C@@H](C(=O)O)c1ccc(O)c(c1)Oc1ccc2cc1 (stereo partly specified) | – | – | 16 (≈ 13.1 µM) | – | – |
| CNCCNC(=O)[C@@H]1NC(=O)[C@@H]2Cc3ccc(cc3)Oc3cc4cc(c3O)-c3ccc5c(c[nH]c5c3)C[C@@H](NC(=O)C(N)c3ccc(O)cc3)C(=O)N[C@H](c3ccc(O)cc3)C(=O)N[C@H]4C(=O)N[C@@H](C(=O)N2C)c2ccc(cc2)Oc2cc1ccc2O (stereo partly specified) | – | 4 (≈ 3.4 µM) | 1 (≈ 0.849 µM) | 0.5 (≈ 0.425 µM) | – |
| CCCCCCCCNC(C(=O)N[C@@H]1Cc2c[nH]c3cc(ccc23)-c2cc3cc(c2O)Oc2ccc(cc2)C[C@H]2C(=O)N[C@@H](C(=O)O)c4ccc(O)c(c4)Oc4ccc(cc4)[C@@H](NC(=O)[C@@H]3NC(=O)[C@@H](c3ccc(O)cc3)NC1=O)C(=O)N2C)c1ccc(O)cc1 (stereo partly specified) | – | 8 (≈ 6.49 µM) | – | – | – |
| CN(C)CCCNC(=O)[C@@H]1NC(=O)[C@@H]2Cc3ccc(cc3)Oc3cc4cc(c3O)-c3ccc5c(c[nH]c5c3)C[C@@H](NC(=O)C(N)c3ccc(O)cc3)C(=O)N[C@H](c3ccc(O)cc3)C(=O)N[C@H]4C(=O)N[C@@H](C(=O)N2C)c2ccc(cc2)Oc2cc1ccc2O (stereo partly specified) | – | – | 2 (≈ 1.66 µM) | – | – |
| CN1C(=O)[C@@H]2NC(=O)[C@@H]3NC(=O)[C@@H](c4ccc(O)cc4)NC(=O)[C@H](NC(=O)C(Nc4ccccn4)c4ccc(O)cc4)Cc4c[nH]c5cc(ccc45)-c4cc3cc(c4O)Oc3ccc(cc3)C[C@H]1C(=O)N[C@@H](C(=O)O)c1ccc(O)c(c1)Oc1ccc2cc1 (stereo partly specified) | – | 16 (≈ 13.4 µM) | 16 (≈ 13.4 µM) | – | 4 (≈ 3.34 µM) |
| CN1C(=O)[C@@H]2NC(=O)[C@@H]3NC(=O)[C@@H](c4ccc(O)cc4)NC(=O)[C@H](NC(=O)Cc4ccc(O)cc4)Cc4c[nH]c5cc(ccc45)-c4cc3cc(c4O)Oc3ccc(cc3)C[C@H]1C(=O)N[C@@H](C(=O)NCCC[N+]1(C)CCCC1)c1ccc(O)c(c1)Oc1ccc2cc1 | > 128 | – | 8 | 1 | – |
| CN1C(=O)[C@@H]2NC(=O)[C@@H]3NC(=O)[C@@H](c4ccc(O)cc4)NC(=O)[C@H](NC(=O)C(NCCO)c4ccc(O)cc4)Cc4c[nH]c5cc(ccc45)-c4cc3cc(c4O)Oc3ccc(cc3)C[C@H]1C(=O)N[C@@H](C(=O)OCCO)c1ccc(O)c(c1)Oc1ccc2cc1 (stereo partly specified) | 32 (≈ 26.5 µM) | – | – | 16 (≈ 13.2 µM) | – |
